# IDH1 R132H inh: inhibitors of human IDH1 R132H; inhibition, % at 10 µM; IDH1 R132H reductase, diaphorase/resazurin fluorescence, 60 min; O75874; actives 0.18% (n = 70,000); in the data active = inhibition above about 34%; inconclusive = no clear call, values can overlap the other calls; inactive = below about 11%;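 also: 0% = DMSO and 100% = no enzyme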
# Target sequence (O75874 whole entry R132H): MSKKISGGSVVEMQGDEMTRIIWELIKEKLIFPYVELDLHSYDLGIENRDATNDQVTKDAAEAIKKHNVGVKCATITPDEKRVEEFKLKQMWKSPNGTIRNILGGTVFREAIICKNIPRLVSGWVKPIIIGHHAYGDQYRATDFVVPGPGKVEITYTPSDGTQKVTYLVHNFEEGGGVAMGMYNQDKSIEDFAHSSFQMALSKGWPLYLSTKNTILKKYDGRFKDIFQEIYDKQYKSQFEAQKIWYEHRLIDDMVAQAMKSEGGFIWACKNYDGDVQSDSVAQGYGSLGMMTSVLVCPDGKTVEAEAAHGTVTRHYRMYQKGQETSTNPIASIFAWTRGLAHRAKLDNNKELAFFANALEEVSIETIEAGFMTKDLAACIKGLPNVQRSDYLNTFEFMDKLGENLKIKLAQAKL
# GASC1 inh: blocks human GASC-1 (KDM4C) demethylase activity; AID 720574; inhibition, % at 12.5 µM; GST-KDM4C 2-372, H3K9me3 peptide, LANCE TR-FRET; actives 0.15% (n = 96,000); Q9H3R0;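 active = mean replicate inhibition above about 25%, with at least 55% of replicates also reaching it, limit read from the data, passing the limit was not always enough; inconclusive = only one of those two conditions met; inactive = neither condition met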
#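 System: N-terminal GST-fused human GASC-1 (KDM4C) fragment, residues 2-372; amount: enzyme final amount 10 nM; incubation: reaction 30 min RT, detection step 1 h RT; medium: HEPES buffer, pH 7.5, plus ascorbate; technique: LANCE TR-FRET, Eu antibody, ULight-streptavidin, EDTA, ex 340 nm, em 618/671 nm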
# T cruzi growth-1: T. cruzi proliferation inhibition; inhibition, % at 8.34 µM; actives 5.9% (n = 77,000); AID 624255; T. cruzi beta-gal in NIH3T3, GalScreen luminescence, 90 h;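 active = mean inhibition above about 93%, with at least 55% of replicates each passing it, limit read from the data, passing the limit was not always enough; inconclusive = only one of those two conditions holds; inactive = neither condition holds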
# T cruzi growth-2: blocks T. cruzi growth in NIH3T3 host cells; T. cruzi beta-gal in NIH3T3, GalScreen luminescence, 90 h; inhibition, % at 8.35 µM; shares compounds with T cruzi growth-1; actives 72% (n = 5,600);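 active = mean replicate inhibition above about 95% and at least 55% of replicates individually reaching it, limit read from the data; inconclusive = only one of the two criteria is met; inactive = neither criterion is met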
# T cruzi growth-3: blocks T. cruzi growth in NIH3T3 host cells. T. cruzi beta-gal in NIH3T3, GalScreen luminescence, 90 h. shares compounds with T cruzi growth-1. inhibition, % at 2.09 µM. actives 21% (n = 5,600);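 active = mean inhibition above about 95%, with at least 55% of replicates also reaching it, limit read from the data; inconclusive = meets just one of the two conditions; inactive = meets neither condition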;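 also: plate controls were neutral control median for no effect and positive control median for full effect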
# 3T3 cytotox: NIH/3T3 (mouse) viability loss; actives 14% (n = 5,600); shares compounds with T cruzi growth-1; AID 651742; cytotoxicity (signal decrease), % at 8.35 µM; NIH/3T3 viability, CellTiter-Glo ATP luminescence, 90 h;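 active = mean signal decrease across replicates above about 35% based on untreated-well scatter, with enough replicates individually passing, limit read from the data; inconclusive = no rule stated though some were filed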;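 also: 0% = median of neutral control wells and 100% = median of positive control wells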
# NIH3T3 tox 2: kills mouse NIH/3T3 fibroblasts. shares compounds with T cruzi growth-1. NIH/3T3 viability, CellTiter-Glo ATP luminescence, 90 h. inhibition, % at 24.9 µM. actives 56% (n = 5,600). AID 651744;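 active = mean loss of cell viability signal at or above a set limit, and enough replicates individually reaching it; inconclusive = meets only the mean limit or only the replicate share; inactive = meets neither condition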;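 also: 0% = median of neutral control wells and 100% = median of positive control wells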
# * hit, by the source's call; ? = inconclusive; . = not tested or not shown. Only a selection was taken, and hits are over-represented in it overall.
SMILES,IDH1 R132H inh,GASC1 inh,T cruzi growth-1,T cruzi growth-2,T cruzi growth-3,3T3 cytotox,NIH3T3 tox 2
CN(C)CC#Cc1ccc([C@@H]2[C@@H](CO)N3CCCCN(C(=O)Cc4ccccn4)C[C@H]23)cc1,.,4,114*,48,15,16,1
O=C(Cc1ccccc1)N1CCCCN2[C@H](CO)[C@@H](c3ccc(C#CC4(O)CCCC4)cc3)[C@@H]2C1,.,-1,38,.,.,.,.
O=C(Cc1cccnc1)N1CCCCN2[C@H](C1)[C@H](c1ccc(/C=C/c3ccccc3)cc1)[C@@H]2CO,.,-1,94,.,.,.,.
CN(C)CC#Cc1ccc([C@@H]2[C@@H](CO)N3CCCCN(C(=O)Cc4ccccn4)C[C@@H]23)cc1,.,3,91,.,.,.,.
CO[C@@H]1[C@H](O)[C@@H](O[C@@H]2C[C@H]3CC[C@@H]4C(CC[C@]5(C)[C@@H](C6=CC(=O)OC6)CC[C@]45O)[C@@]3(C)[C@H](O)C2)O[C@H](C)[C@@H]1O[C@@H]1O[C@H](CO)[C@@H](O)[C@H](O)[C@H]1O (stereo partly drawn),1,.,.,.,.,.,.
CSC1=NN1c1cc(C)nc(N)n1,-1,.,.,.,.,.,.
CO[C@H](C)C(O)(C(=O)OCC1=CCN2CC[C@H](O)[C@@H]12)C(C)C (stereo partly drawn),0,.,.,.,.,.,.
O=C(Cc1ccccc1)N1CCCCN2[C@H](CO)[C@H](c3ccc(C#Cc4ccccc4)cc3)[C@@H]2C1,.,2,120*,102*,115*,27,103*
O=C(Cc1cccnc1)N1CCCCN2[C@H](CO)[C@H](c3ccc(C#CC4CC4)cc3)[C@@H]2C1,.,.,87,.,.,.,.
CC(/C=C/C(=O)NO)=C\c1ccccc1OC[C@@H]1C=C2c3cccc4[nH]cc(c34)C[C@H]2N(C)C1,0,.,.,.,.,.,.
O=C1NC(=O)C(CCc2ccncc2)(CCc2ccncc2)C(=O)N1c1ccccc1F,6,.,.,.,.,.,.
O=C(Cc1ccncc1)N1CCCCN2[C@@H](CO)[C@H](c3ccc(C#Cc4ccccc4F)cc3)[C@@H]2C1,.,0,112*,112*,79,50*,104*
CCCC#Cc1ccc([C@H]2[C@H]3CN(C(=O)Cc4ccccn4)CCCCN3[C@H]2CO)cc1,.,-1,119*,90,41,-3,23
O=C(Cc1ccccc1)N1C[C@@H]2[C@H](c3ccccc31)[C@H](CO)N2Cc1ccccc1,.,0,97*,101*,100*,-13,26
O=C(Cc1cccnc1)N1CCCCN2[C@H](CO)[C@H](c3ccc(C#CC4CC4)cc3)[C@H]2C1,.,.,-208,.,.,.,.
CCCC#Cc1ccc([C@H]2[C@@H](CO)N3CCCCN(C(=O)Cc4ccccn4)C[C@H]23)cc1,.,0,50,.,.,.,.
CCOC(=O)c1ncn2c1C1CCCN1C(=O)c1cc(OC)ccc1-2 (stereo not drawn),0,.,.,.,.,.,.
O=C(Cc1ccccc1)N1CCCCN2[C@@H](CO)[C@@H](c3ccc(C#Cc4ccccc4)cc3)[C@@H]2C1,.,-2,106*,100*,102*,120*,105*
O=C(Cc1ccncc1)N1CCCCN2[C@H](C1)[C@@H](c1ccc(C#Cc3ccccc3F)cc1)[C@@H]2CO,.,14,43,.,.,.,.
O=C(Cc1cccnc1)N1CCCCN2[C@H](C1)[C@@H](c1ccc(C#CC3CCCC3)cc1)[C@@H]2CO,.,0,102*,107*,32,25,104*
C/C=C/c1ccc(C2[C@@H]3CN(Cc4cocn4)C[C@H]2N3)cc1 (stereo partly drawn),.,0,.,.,.,.,.
C/C=C/c1ccc([C@@H]2[C@@H](CO)N3CCCCN(C(=O)Cc4cccnc4)C[C@H]23)cc1,.,0,52,.,.,.,.
COc1cc2c(cc1O)C1Cc3ccc(OC)c(O)c3CN1CC2 (stereo not drawn),0,.,.,.,.,.,.
O=C(Cc1ccccc1)N1CCCCN2[C@H](CO)[C@H](c3ccc(-c4ccccc4)cc3)[C@H]2C1,.,-2,10,.,.,.,.
O=C(Cc1cccnc1)N1CCCCN2[C@H](CO)[C@H](c3ccc(/C=C/c4ccccc4)cc3)[C@@H]2C1,.,0,119*,114*,102*,?,79*
SMILES,IDH1 R132H inh,GASC1 inh,T cruzi growth-1,T cruzi growth-2,T cruzi growth-3,3T3 cytotox,NIH3T3 tox 2
CN1CCc2cc(O)cc3c2[C@H]1Cc1ccc(O)c(O)c1-3,18,.,.,.,.,.,.
N#Cc1cc2c(nc1SCc1ccccc1Br)C1CCN2CC1,0,.,.,.,.,.,.
O=C(Cc1ccccn1)N1CCCCN2[C@H](C1)[C@@H](c1ccc(C#Cc3ccccc3)cc1)[C@@H]2CO,.,-1,99*,105*,51,41*,104*
O=C(Cc1ccccc1)N1CCCCN2[C@@H](CO)[C@H](c3ccc(C#Cc4ccccc4)cc3)[C@@H]2C1,.,?,111*,108*,105*,43*,103*
CCCC#Cc1ccc([C@H]2[C@H](CO)N3CCCCN(C(=O)Cc4ccccn4)C[C@@H]23)cc1,.,-1,49,.,.,.,.
CCCC#Cc1ccc([C@@H]2[C@@H](CO)N3CCCCN(C(=O)Cc4ccccn4)C[C@@H]23)cc1,.,1,110*,?,57,22,13
OC[C@H]1[C@H]2c3ccccc3NC[C@H]2N1Cc1cccnc1,.,0,61,.,.,.,.
O=C(Cc1ccccc1)N1CCCCN2[C@H](CO)[C@H](c3ccc(C#CC4(O)CCCC4)cc3)[C@H]2C1,.,-1,100*,62,53,-8,30*
CN(C)CC#Cc1ccc([C@@H]2[C@H](CO)N3CCCCN(C(=O)Cc4ccccn4)C[C@@H]23)cc1,.,5,114*,15,24,-1,6
CCCN1CCc2cc(O)cc3c2[C@H]1Cc1ccc(O)c(O)c1-3,44*,.,.,.,.,.,.
CN(C)CC#Cc1ccc([C@H]2[C@@H](CO)N3CCCCN(C(=O)Cc4ccccn4)C[C@H]23)cc1,.,1,61,.,.,.,.
O=C1CCCC2C3CC(CN12)[C@@H]1CCCCN1C3 (stereo partly drawn),0,.,.,.,.,.,.
CCCC#Cc1ccc([C@@H]2[C@@H](CO)N3CCCCN(C(=O)Cc4ccccn4)C[C@H]23)cc1,.,-1,86,.,.,.,.
O=C(Cc1cccnc1)N1CCCCN2[C@@H](CO)[C@H](c3ccc(/C=C/c4ccccc4)cc3)[C@@H]2C1,.,0,105*,104*,73,?,104*
CCCN1[C@@H]2Cn3c(cccc3=O)[C@H]1[C@@H](C(=O)N(C)C)[C@@H]2CO,.,-1,49,.,.,.,.
O=C(Cc1cccnc1)N1CCCCN2[C@H](CO)[C@H](c3ccc(C#CC4CCCC4)cc3)[C@@H]2C1,.,0,111*,89,44,34,78*
Cc1ccc2c(c1)-c1cc(C)nn1C(c1cccnc1)N2 (stereo not drawn),-1,.,.,.,.,.,.
